L major viab: Leishmania major promastigote growth inhibition, primary screen. Leishmania major promastigotes, resazurin fluorescence viability. inhibition, % at 10 µM. 200,000 tested, 9% active. AID 1063, 2008; in the data active = inhibition above about 50%;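 note: promastigotes grown with compound for 44 hours at 28 °C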
Mdm2 MdmX PPI: inhibitors of human Mdm2-MdmX association, primary screen, cell-based, luminescence, split luciferase, SaOS-2, uHTS | inhibition, % at 8 µM | SaOS-2 split-luciferase Mdm2/MdmX complementation | AID 485346, 2010 | 330,000 tested, 3% active | Protein Mdm4 (Homo sapiens) + E3 ubiquitin-protein ligase Mdm2 (Homo sapiens), …;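 active = inhibition of at least 50% at 8 µM in the primary screen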
Target sequence (O15151 whole entry, looked up): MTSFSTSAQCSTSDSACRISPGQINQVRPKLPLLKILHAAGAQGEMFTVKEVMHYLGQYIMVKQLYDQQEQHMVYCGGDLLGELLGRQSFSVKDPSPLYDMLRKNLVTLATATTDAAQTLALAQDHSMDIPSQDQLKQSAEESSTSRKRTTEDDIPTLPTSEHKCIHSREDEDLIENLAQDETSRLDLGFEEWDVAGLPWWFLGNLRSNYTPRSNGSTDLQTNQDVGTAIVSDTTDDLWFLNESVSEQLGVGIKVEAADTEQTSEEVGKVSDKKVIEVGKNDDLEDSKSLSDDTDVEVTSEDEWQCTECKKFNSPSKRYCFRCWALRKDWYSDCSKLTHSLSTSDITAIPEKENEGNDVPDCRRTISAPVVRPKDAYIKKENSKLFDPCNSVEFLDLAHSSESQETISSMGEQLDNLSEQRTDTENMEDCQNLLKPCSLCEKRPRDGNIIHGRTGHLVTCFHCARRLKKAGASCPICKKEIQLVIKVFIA
Target sequence (Q00987 whole entry, looked up): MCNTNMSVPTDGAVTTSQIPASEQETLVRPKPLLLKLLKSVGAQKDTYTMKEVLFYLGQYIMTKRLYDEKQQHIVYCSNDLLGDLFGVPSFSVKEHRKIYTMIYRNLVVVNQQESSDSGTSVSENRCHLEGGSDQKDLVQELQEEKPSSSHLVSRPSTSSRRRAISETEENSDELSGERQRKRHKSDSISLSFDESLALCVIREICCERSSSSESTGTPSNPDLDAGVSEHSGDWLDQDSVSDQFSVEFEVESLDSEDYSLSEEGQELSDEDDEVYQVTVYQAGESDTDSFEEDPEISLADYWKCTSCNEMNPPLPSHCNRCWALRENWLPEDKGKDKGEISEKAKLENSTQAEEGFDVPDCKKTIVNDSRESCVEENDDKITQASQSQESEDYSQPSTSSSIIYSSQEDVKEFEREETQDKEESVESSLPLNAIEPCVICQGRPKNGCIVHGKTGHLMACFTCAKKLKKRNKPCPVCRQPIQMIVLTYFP
Beta apoptosis: inhibitors of cytokine-induced beta cell apoptosis, primary screen, luminescence; INS-1E cytokine-induced death, ATP luminescence, 48 h; percent of positive-control rescue, neutral wells zero; protection from apoptosis, % (concentration not given with the values); 300,000 tested, 0.8% active;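 active = Every replicate reaches about 75%, or at least half do and their mean reaches it too, limit read from the data; inconclusive = At least half of replicates reach the limit but their mean does not; inactive = Under half of replicates reach the limit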;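 note: higher means more ATP so stronger rescue from cytokine killing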
CSC inhib: cancer stem cell viability inhibitors, primary screen, luminescence; AID 2717, 2010; cancer stem cell-like cells viability; 300,000 tested, 1.1% active; inhibition, % at 7.5 µM; in the data active = inhibition above about 75%; inconclusive = no clear call, values can overlap the other calls; tested in HMLE shEcad cells
T cruzi inh: inhibitors of intracellular T. cruzi growth, primary screen, luminescence, NIH3T3 host cells. inhibition, % (test concentration not listed). 300,000 tested, 1.4% active. T. cruzi beta-gal in NIH3T3, 90 h. AID 1885, 2009;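 active = mean inhibition across valid replicates above about 55%, limit read from the data; inconclusive = mean below that limit but half or more replicates reach it; inactive = mean below it, under half of replicates reach it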;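 note: signal also drops with host cell toxicity which is not excluded here; higher percent means less beta-gal luminescence so fewer parasites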
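assay system = mouse NIH/3T3 fibroblasts infected with β-gal-expressing T. cruzi Tulahuen C4 | input = 5,000 NIH/3T3 host cells per well | buffer or medium = DMEM plus 2% FBS | timing = 3 h host attachment, then at least 90 h co-culture | measured by = GalScreen luminescence, 60 min | evaluation = luminescence reflecting intracellular parasite burden, expressed as percent inhibition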
SKKanGAS inh: S. pyogenes SKKanGAS growth inhibitors in kanamycin, primary screen, streptokinase expression inhibitor project, SKKanGAS strain, BacTiter-Glo luminescence | 6 h | inhibition, % at 7.5 µM | 300,000 tested, 1.3% active;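 active = mean replicate score, as percent of positive control median, at least 50; inconclusive = mean below 50 but one replicate at or above 50; inactive = mean and every replicate below 50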;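 note: strain carries kanamycin resistance gene driven by streptokinase promoter and grows in 40 µg/ml kanamycin; loss of luminescence reflects streptokinase promoter inhibition or plain growth inhibition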
Large screens that a line does not name were inactive. Only some compounds are listed: those with a hit (about 9.4% of all), similar ones and a draw of the others.

O=C(/C=C/c1ccco1)NC(=S)Nc1ccc(C(=O)O)cc1	none (no result: L major viab, Beta apoptosis, CSC inhib)
CCOP(=O)(c1ccc(N(C)C)cc1)C(O)c1ccccc1F (stereo not given)	none (no result: L major viab)
COc1ccc(C(=O)NNC(=S)NC(=O)c2ccc(Cl)cc2)cc1	SKKanGAS inh 79 (no result: L major viab)
O=C(NCc1ccco1)c1cccc(NC(=O)c2ccco2)c1	L major viab 79
CC(C)c1ccc2[nH]c3c(c2c1)CCC/C3=N\NC(=O)c1ccncc1	SKKanGAS inh 60 (no result: L major viab)
COc1cccc(C(=O)C2CCCN(Cc3ccc(OC)c(Cn4cncn4)c3)C2)c1 (stereo not given)	T cruzi inh 58 (no result: L major viab)
Cc1ccccc1C(=O)NC1CCN(Cc2ccccc2)CC1	L major viab 85 (no result: CSC inhib)
Cc1ccc(C2=NN(C(=O)c3cccs3)C(c3ccccc3O)C2)cc1 (stereo not given)	T cruzi inh 64
CC1CCC(C(=O)c2c(O)c3ccccc3oc2=O)CC1 (stereo not given)	L major viab 99, SKKanGAS inh 53
CCOC(=O)c1c(C)n(C)c2ccc(O)c(CN3CCCCC3)c12	none
CCC(C)NCCOCCOc1ccc(Cl)cc1Br (stereo not given)	L major viab 96.1, T cruzi inh 72.2
CC(=O)n1cc(Nc2ccccc2C(=O)O)c2ccccc21	none
O=C(COC(=O)CNC(=O)c1ccc(Cl)cc1Cl)NCc1ccco1	none (no result: L major viab)
CCCCNc1cc(Cl)nc(N)n1	none (no result: L major viab)
COc1ccc(-c2cc3ncnc(Cl)c3s2)cc1	SKKanGAS inh 54 (no result: L major viab)
CC1=C([N+](=O)[O-])C(c2ccc3c(c2)OCO3)N(C)C(=O)N1C (stereo not given)	none (no result: L major viab)
CCOc1ccc(-n2c(SCC(=O)Nc3cc(C)on3)nc3c([nH]c4ccccc43)c2=O)cc1	none
CCOCCCNC(=O)CN1C(=O)/C(=C\c2ccc(C)cc2)Sc2ccccc21	none
COCC(C)NC(=O)C(C)N1c2cccc3cccc(c23)S1(=O)=O (stereo not given)	none (no result: L major viab)
O=C(Nn1c(Cc2ccccc2)nc2ccccc2c1=O)c1c(O)c2cccc3c2n(c1=O)CCC3	SKKanGAS inh 71.3
CCN(CC(=O)Nc1ccc(NC(C)=O)cc1)C(=O)c1ccc(NC2CC2)c([N+](=O)[O-])c1	none (no result: L major viab)
O=C(NNC(=S)NC(=O)c1ccco1)c1ccc(F)cc1	SKKanGAS inh 83 (no result: L major viab)
CCCOc1ccc(-c2nc[nH]c2[N+](=O)[O-])cc1	none
CC(C)CCc1noc(CN(C)CC2CCN(Cc3ccccc3)CC2)n1	L major viab 82.7, T cruzi inh 55.0
Cc1cc(/C=C2/SC(=O)NC2=O)c(C)n1-c1ccc(N2CCOCC2)cc1	L major viab 57, SKKanGAS inh 90 (no result: CSC inhib)
COc1ccc2c(Cl)c(C(=O)NCCCn3ccnc3)sc2c1	L major viab 100
Cc1cccc(NC(=S)NNC(=O)c2ccc(O)cc2O)c1C	L major viab 71.3
N#Cc1c(NCCCO)nc(NCc2ccccc2)c2c1CCN(Cc1ccccc1)C2	L major viab 59
N#Cc1ccccc1Cn1cc(/C=C/[N+](=O)[O-])c2ccccc21	L major viab 87 (no result: Beta apoptosis, CSC inhib)
N#Cc1cccc(NC(=O)COC(=O)CCc2nc3ccccc3c(=O)[nH]2)c1	none
COc1ccc(OCC(O)CN2CCN(c3ccc(Cl)cc3)CC2)cc1 (stereo not given)	none (no result: L major viab)
Cn1cc(CN2CCC(n3nccc3NC(=O)C3CCCC3)CC2)cn1	none (no result: L major viab)
O=C1Nc2ccc(Br)cc2/C1=C/C(=O)c1ccc2c(c1)OCO2	none (no result: L major viab)
O=C(CSc1ccc(Cl)cc1)Nc1cccc(NC(=O)c2ccco2)c1	L major viab 97
COc1ccc2cc(C(C)C(=O)O)ccc2c1 (stereo not given)	none (no result: L major viab, T cruzi inh, SKKanGAS inh)
CCCCN1C(=O)C(=O)N(CC(=O)N2CCc3ccccc32)C1=O	none (no result: L major viab, T cruzi inh, SKKanGAS inh)
COc1ccc(C2SCC(=O)N2c2nc3ccccc3s2)cc1 (stereo not given)	none
CCCS(=O)(=O)c1nc(S(=O)(=O)c2ccc(C)cc2)c(N2CCC(C(N)=O)CC2)s1	none (no result: L major viab, CSC inhib)
CCc1ccc(NC(=O)CCC(=O)Nc2nnc(C(F)(F)F)s2)cc1	none (no result: L major viab)
O=C(c1ccco1)c1nnn(Cc2ccccc2)c1-c1ccccc1	CSC inhib 78.0
CCc1ccc2c(c1)C(c1ccncc1)=NNC(c1ccccc1)=N2	L major viab 55
O=C(COC(=O)/C=C/c1ccc(OC(F)F)cc1)Nc1ccc(N2CCOCC2)cc1	none (no result: L major viab)
COc1ccc(Cn2c(=O)[nH]c3cc(C(=O)NCCCN4CCCCCC4)ccc3c2=O)cc1	none
COc1ccc(-c2cc([C@H]3[C@@H]4C=CCC[C@@]4(C)C(=O)N3Cc3ccccc3)ccc2F)cc1OC	CSC inhib 91 (no result: L major viab)
CCN(CC)C(=O)[C@H]1C[C@H](CC(=O)NCCCOC)C(=O)N2CCc3c([nH]c4cc(-c5ccco5)ccc34)[C@]12C	none (no result: L major viab, Beta apoptosis, CSC inhib, T cruzi inh, SKKanGAS inh)
COc1ccc(Nc2cnn(-c3nc4ccccc4s3)c(=O)c2Cl)cc1	L major viab 51 (no result: Mdm2 MdmX PPI)
N#C/C(=C\c1ccc(Sc2ccc(Cl)cc2)o1)c1nc2ccccc2[nH]1	L major viab 60 (no result: Mdm2 MdmX PPI, T cruzi inh, SKKanGAS inh)
C[C@H](CO)N1C[C@H](C)[C@@H](CN(C)Cc2ccncc2)Oc2c(NC(=O)C3CC3)cccc2C1=O	none (no result: L major viab, T cruzi inh, SKKanGAS inh)
Cc1ccc(-c2cc([C@H]3[C@@H]4C=CCC[C@@]4(C)C(=O)N3Cc3ccccc3)ccc2F)cc1	CSC inhib 111, SKKanGAS inh inconclusive (no result: L major viab)
COC(=O)[C@H](Cc1ccc(O)cc1)NC(=O)Cn1cnc2c(OCc3ccccc3)ncnc21	none (no result: L major viab, Beta apoptosis, CSC inhib, T cruzi inh, SKKanGAS inh)
O=S(=O)(Nc1ccccc1)c1ccc(-c2cnc(C3CC3)o2)cc1	none (no result: L major viab)
COc1ccc(-c2[nH]c3ccccc3c2SCCNC(=O)c2ccccc2)cc1	none
Cc1ccc(NC(=S)NC2CC3CCCC(C2)N3Cc2cccs2)cc1 (stereo not given)	L major viab 92
O=C1C2C3C=CC(C3)C2C(=O)N1c1ccc(N2CCN(c3ccccn3)CC2)c([N+](=O)[O-])c1 (stereo not given)	L major viab 76, CSC inhib inconclusive
COc1ccc(/C=C/C(=O)Nc2ccccc2F)cc1S(=O)(=O)N1CCOCC1	none (no result: L major viab, T cruzi inh, SKKanGAS inh)
CCOC(=O)c1sc(NC(=O)CNCc2cccnc2)c(C(=O)OCC)c1C	none
COc1ccccc1/C=C(/CC(=O)NCc1ccc2c(c1)OCO2)c1nc2ccccc2s1	L major viab 93, T cruzi inh 55
O=[N+]([O-])c1cccc(-c2cn3nc(-c4ccccc4)c(-c4ccccc4)nc3n2)c1	Beta apoptosis 98 (no result: L major viab)
CC(C)(C)n1nc2c(c1NC(=O)Cc1ccccc1)CS(=O)(=O)C2	none (no result: T cruzi inh, SKKanGAS inh)
CCOC(=O)/C(=N\Nc1cccc(C(F)(F)F)c1)N1CCOCC1	CSC inhib 82.9
